From ChEMBL document CHEMBL1671640, “Antifungal activities of human beta-defensins HBD-1 to HBD-3 and their C-terminal analogs Phd1 to Phd3” (Antimicrob Agents Chemother, 2009) come the findings set out here.

Each structure is given as a SMILES string. ≈ marks a conversion by molar mass, not a printed value. Calls of active or inactive are those of the source. The calls are words filed in the database; no cut-off is given here. Where a SMILES comes first, the peptide text is derived from it. Bridges are numbered along the chain shown (N, C = ends).

Series [1] concerns Candida albicans. The experiment in a line: Fungicidal activity against Candida albicans ATCC 18804 at MFC pretreated with 5 mM sodium azide for 2 hrs at 30 deg C. The class given is functional, organism-based. Put shortly: (§1)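 Mid-log cells at 10^6/ml in phosphate buffer were preincubated 2 h at 30°C with shaking with 5 mM sodium azide or 50 µM CCCP. Peptides were then added at MFC for 2 h at 30°C. Cells plated on YEPD agar for 24 h and colonies counted as percent killing. Three independent experiments in duplicate.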

Series [2] has as its system Candida albicans. The series can be described thus: Fungicidal activity against Candida albicans ATCC 18804 at MFC in presence of 0.5 mM Mg2+. The format is functional, organism-based. The method in brief:
(§2)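 Mid-log cells at 10^6/ml in 10 mM phosphate buffer pH 7.4 containing added NaCl (25 or 100 mM), CaCl2 (0.5 or 5 mM) or MgCl2 (0.5 or 25 mM). Peptides at the stated multiple of MFC, 2 h at 30°C. Aliquots diluted and plated on YEPD agar for 24 h. Colonies counted and percent killing calculated. Three independent experiments in duplicate.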

For series [3], the system named is Candida albicans. The experiment in a line: Antifungal activity against Candida albicans ATCC 18804 after 24 hrs. The conditions noted are these: ATCC 18804, 24 h. The class given is functional. Put shortly: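 Mid-log C. albicans (subcultured 2 h in YEPD after 20 h aerobic growth at 30°C), washed and resuspended at 10^6 cells/ml in 10 mM phosphate buffer pH 7.4. Exposed to peptides for 2 h at 30°C, then diluted, plated on YEPD agar and incubated 24 h at 30°C. MFC = concentration giving no viable colonies. Averages of three independent experiments in duplicate.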

The test system of series [4] is Candida albicans. The experiment in a line: Fungicidal activity against Candida albicans ATCC 18804 assessed as […] killing rate at 2 times MFC in presence of 100 mM NaCl. The class given is functional. Put shortly:
as §2

Series [5] in a line: Toxicity in human Erythrocyte assessed as hemolysis upto 75 uM. The format is cell-based. Put shortly: (§3)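 Human erythrocytes from heparinized blood, washed three times in 5 mM HEPES pH 7.4 with 150 mM NaCl. 10^7 cells/ml incubated with a range of peptide concentrations for 30 min at 37°C with gentle mixing. Supernatant absorbance read at 540 nm. 0.1% Triton X-100 lysis taken as maximum.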

Series [6] is described as follows: Toxicity in human Erythrocyte assessed as hemolysis at 100 uM. The class given is cell-based. To be noted: erythrocytes, read-out: Activity. The method in brief: as §3
Series [7] deals with Candida albicans. The experiment in a line: Induction of membrane damage in Candida albicans ATCC 18804 at 50% MFC by propidium iodide staining. The class given is functional, organism-based. The method in brief:
(§4)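 C. albicans treated 15 min at 30°C with N-terminally carboxyfluorescein-labelled peptides at 50% MFC plus 4 µg/ml propidium iodide. Untreated cells served as control. Examined by confocal microscopy using 488- and 543-nm laser lines, 63× water objective and 1 airy unit optical sections.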

For series [8], the system named is Candida albicans. The experiment in a line: Drug uptake in Candida albicans ATCC 18804 assessed as cellular localization at MFC50 by confocal fluorescence microscopy. The class given is ADME, organism-based. To be noted: in vivo. Put shortly:
as §4

Series [9] has as its system Candida albicans. The experiment in a line: Fungicidal activity against Candida albicans ATCC 18804 at MFC in presence of 25 mM MgCl2. The format is functional, organism-based. The method in brief: as §2
Series [10] has as its system Candida albicans. The experiment in a line: Fungicidal activity against Candida albicans ATCC 18804 at MFC in presence of 25 mM NaCl. The class given is functional, organism-based. The method in brief:
as §2

The test system of series [11] is Candida albicans. The series can be described thus: Fungicidal activity against Candida albicans ATCC 18804 at MFC pretreated with 50 uM carbonyl cyanide m-chlorophenylhydrazone for 2 hrs at 30 deg C. The class given is functional, organism-based. The method in brief: as §1
For series [12], the system named is Candida albicans. The experiment in a line: Induction of membrane damage in Candida albicans ATCC 18804 by Sytox green dye influx assay. The class given is functional, organism-based. Put shortly: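 Mid-log cells (10^7 CFU/ml) washed and resuspended in phosphate buffer with 1 µM Sytox green at 30°C. Once basal fluorescence was constant, peptide was added and the fluorescence increase recorded at excitation 488 nm and emission 540 nm.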

Series [13] concerns Candida albicans. The series can be described thus: Fungicidal activity against Candida albicans ATCC 18804 at MFC in presence of 100 mM NaCl. The class given is functional, organism-based. Put shortly: as §2
The nature of series [14]: Drug localization in membranes of Candida albicans ATCC 18804 at 50% MFC by confocal microscopy. The class given is ADME. The method in brief:
as §4

Series [15] has as its system Candida albicans. The series can be described thus: Fungicidal activity against Candida albicans ATCC 18804 at MFC in presence of 0.5 mM Ca2+. The format is functional, organism-based. The method in brief:
as §2

Series [16] has as its system Candida albicans. The experiment in a line: Fungicidal activity against Candida albicans ATCC 18804 at MFC in presence of 5 mM CaCl2. The class given is functional, organism-based. The method in brief: as §2
Series [17] concerns Candida albicans. The experiment in a line: Fungicidal activity against Candida albicans ATCC 18804 at MFC in presence of 0.5 mM MgCl2. The format is functional, organism-based. The method in brief: as §2

With `CC[C@H](C)[C@@H]1NC(=O)[C@H](CCC(N)=O)NC(=O)[C@H](CCC(=O)O)NC(=O)[C@H](CCC(=O)O)NC(=O)[C@H](CCCCN)NC(=O)[C@@H]2CCCN2C(=O)[C@H](CC(C)C)NC(=O)[C@@H](NC(=O)[C@@H](N)CO)CSSC[C@@H](C(=O)N[C@@H](CCCNC(=N)N)C(=O)N[C@@H](CCCNC(=N)N)C(=O)N[C@@H](CCCCN)C(=O)N[C@@H](CCCCN)C(=O)O)NC(=O)[C@H](CCCCN)NC(=O)[C@H](CCCNC(=N)N)NC(=O)CNC(=O)[C@H](CCCNC(=N)N)NC(=O)[C@H]([C@@H](C)O)NC(=O)[C@H](CO)NC(=O)[C@H](CCCCN)NC(=O)CNC1=O` (H-SCLPKEEQIGKSTRGRKCRRKK-OH; disulfide 2-18), the inhibition result in [1], in series [2], in series [9], in [10] and in series [15] was “Active” in each case. In series [3], the MFC stood at 16 µM (≈ 41.4 µg/mL). Moreover, in series [4], the “inhibition (percent killing)” value is recorded as 50%. In addition, in [5], the Activity entry is on record as “Non-toxic”. In series [6], the hemolysis at 100 µM stood at 15%. Moreover, the result in [7] and in series [12] was Active. Also, the Drug uptake entry in series [8] and in [14] was “Active” throughout. The “fungicidal activity (active/not active)” value in series [11] was “Active”. The inhibition entry in series [13] was “inactive”.
`CC[C@H](C)[C@@H]1NC(=O)[C@H](CCCCN)NC(=O)[C@H]([C@@H](C)O)NC(=O)[C@H](Cc2ccccc2)NC(=O)[C@H]([C@@H](C)CC)NC(=O)[C@@H]2CCCN2C(=O)[C@@H](NC(=O)[C@H](C)N)CSSC[C@@H](C(=O)N[C@@H](CCCCN)C(=O)O)NC(=O)[C@H](CCCCN)NC(=O)[C@H](C)NC(=O)[C@H](CCCCN)NC(=O)CNC(=O)[C@H](CCCNC(=N)N)NC(=O)[C@H](Cc2ccc(O)cc2)NC(=O)[C@H]([C@@H](C)O)NC(=O)CNC(=O)[C@H](CCC(N)=O)NC1=O` (H-ACPIFTKIQGTYRGKAKCK-OH; disulfide 2-18): the inhibition entry in [1], in series [2], in [17], in series [10] and in [15] was “Active” throughout. The inhibition entry in [16] and in series [13] was “inactive” throughout. Besides, in [3], the minimal fungicidal concentration (MFC) worked out at 18 µM (≈ 38 µg/mL). In series [4], the “inhibition (percent killing)” value turned out to be 50%. In addition, the Activity entry in series [5] was “Non-toxic”. In series [6], the hemolysis at 100 µM was determined as 15%. The result in series [7] and in series [12] was Active. Also, the Drug uptake result in [8] and in [14] was “Active” each time. Further, in series [11], the “fungicidal activity (active/not active)” value is “Active”.
For `CC[C@H](C)[C@@H]1NC(=O)[C@H](CCC(N)=O)NC(=O)[C@H](CCCCN)NC(=O)[C@H](Cc2ccc(O)cc2)NC(=O)[C@H](CCCNC(=N)N)NC(=O)[C@H](CCCNC(=N)N)NC(=O)[C@@H]2CCCN2C(=O)[C@@H](NC(=O)[C@@H](N)Cc2ccccc2)CSSC[C@@H](C(=O)N[C@@H](CCCCN)C(=O)O)NC(=O)[C@H](CCCCN)NC(=O)[C@H]([C@@H](C)O)NC(=O)CNC(=O)[C@@H]2CCCN2C(=O)[C@H](CC(C)C)NC(=O)CNC(=O)[C@H]([C@@H](C)O)NC(=O)CNC1=O` (H-FCPRRYKQIGTGLPGTKCK-OH; disulfide 2-18), the inhibition result in series [1], in series [2], in series [17], in series [10] and in series [15] was “Active” each time. Besides, the inhibition result in [16] and in [13] was “inactive” throughout. The molecule also registered an MFC in series [3] of 18 µM (≈ 38.7 µg/mL). Also, in series [4], the “inhibition (percent killing)” value stood at 50%. Moreover, the Activity result in [5] is on record as “Non-toxic”. The hemolysis at 100 µM in [6] was determined as 15%. The result in series [7] and in series [12] was Active. Also, the Drug uptake result in [8] and in series [14] was “Active” each time. In addition, the “fungicidal activity (active/not active)” value in series [11] was “Active”.
`CC[C@H](C)[C@@H]1NC(=O)[C@H](CCCCN)NC(=O)[C@H]([C@@H](C)O)NC(=O)[C@H](Cc2ccccc2)NC(=O)[C@H]([C@@H](C)CC)NC(=O)[C@@H]2CCCN2C(=O)[C@@H]2CSSC[C@@H](C(=O)N[C@@H](CCCCN)C(=O)O)NC(=O)[C@@H]3CSSC[C@H](NC(=O)[C@H](CC(N)=O)NC(=O)[C@H](Cc4ccc(O)cc4)NC(=O)[C@H](Cc4cnc[nH]4)NC(=O)[C@@H](N)CC(=O)O)C(=O)N[C@@H](C(C)C)C(=O)N[C@@H](CO)C(=O)N[C@@H](CO)C(=O)NCC(=O)NCC(=O)N[C@@H](CCC(N)=O)C(=O)N[C@@H](CSSC[C@H](NC(=O)[C@H]([C@@H](C)O)NC(=O)CNC(=O)[C@H](CCC(N)=O)NC1=O)C(=O)N[C@@H](Cc1ccc(O)cc1)C(=O)N[C@@H](CCCNC(=N)N)C(=O)NCC(=O)N[C@@H](CCCCN)C(=O)N[C@@H](C)C(=O)N[C@@H](CCCCN)C(=O)N3)C(=O)N[C@@H](CC(C)C)C(=O)N[C@@H](Cc1ccc(O)cc1)C(=O)N[C@@H](CO)C(=O)N[C@@H](C)C(=O)N2` (H-DHYNCVSSGGQCLYSACPIFTKIQGTCYRGKAKCCK-OH; disulfide 5-34, 12-27, 17-35): the inhibition entry in [1], in [16], in series [10] and in series [13] was “inactive” in each case. The molecule further registered a minimal fungicidal concentration (MFC) in series [3] of 7 µM (≈ 27.5 µg/mL). For the same molecule, the “inhibition (percent killing)” value in series [4] amounted to 50%. In addition, the inhibition entry in series [17] was “Active”. In series [11], the “fungicidal activity (active/not active)” value is “inactive”.
